Source: ChEMBL document CHEMBL1123076, “Synthesis and biological evaluation of 9-[5'-(2-oxo-1,3,2-oxazaphosphorinan-2-yl)-beta-D-arabinosyl]ade nine and 9-[5'-(2-oxo-1,3,2-dioxaphosphorinan-2-yl)-beta-D-arabinosyl]ade nine: potential neutral precursors of 9-[beta-D-arabinofuranosyl]adenine 5'-monophosphate” (1985)

Assays:
Format in all cases: functional
Mus musculus [1] = test: Antitumor activity was evaluated as median survival time in BDF1 mice (six mice per group) implanted intraperitoneally with P-388 leukemia cells (10e6 )at a dose of 300 mg/Kg,
How it was run: (§1)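 Male BDF1 mice (average weight 23 g) inoculated ip with 10^6 P-388 leukemia cells on day 0; leukemia maintained by weekly ip passage in female DBA/2 mice. Compound in sterile 0.9% saline given ip once daily for 9 consecutive days starting 24 h after implantation; controls received saline alone. Animals observed for 60 days or until death; median survival time recorded.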

Mus musculus [2] = test: Antitumor activity was evaluated as median survival time in BDF1 mice (six mice per group) implanted intraperitoneally with P-388 leukemia cells (10e6 )at a dose of 500 mg/Kg,; how it was run: as §1
Mus musculus [3] = test: Antitumor activity was evaluated as percent increase in life span in BDF1 mice (six mice per group) implanted intraperitoneally with P-388 leukemia cells (10e6 )at a dose of 300 mg/Kg,; details: P388, ip
How it was run: (§2)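 Male BDF1 mice (average weight 23 g) implanted ip with 10^6 P-388 cells on day 0. Treatment in sterile 0.9% saline given ip daily for 9 days starting 24 h after implantation; saline-only controls. Animals observed up to 60 days. Median survival of treated (T) vs controls (C) expressed as %ILS = (T/C − 1) × 100; significance at P < 0.05.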

Mus musculus [4] = test: Antitumor activity was evaluated as percent increase in life span in BDF1 mice (six mice per group) implanted intraperitoneally with P-388 leukemia cells (10e6 )at a dose of 500 mg/Kg,; details: P388, ip; how it was run: as §2
Mus musculus [5] = test: Antitumor activity was evaluated as percent increase in life span in BDF1 mice (six mice per group) implanted intraperitoneally with P-388 leukemia cells (10e6 )at a dose of 100 mg/Kg,; details: P388, ip; how it was run: as §2
Mus musculus [6] = test: Antitumor activity was evaluated as median survival time in BDF1 mice (six mice per group) implanted intraperitoneally with P-388 leukemia cells (10e6 )at a dose of 100 mg/Kg,; how it was run: as §1
Mus musculus [7] = test: Antitumor activity was evaluated as percent increase in life span in BDF1 mice (six mice per group) implanted intraperitoneally with P-388 leukemia cells (10e6 )at a dose of 600 mg/Kg,; details: P388, ip; how it was run: as §2
Mus musculus [8] = test: Antitumor activity was evaluated as median survival time in BDF1 mice (six mice per group) implanted intraperitoneally with P-388 leukemia cells (10e6 )at a dose of 600 mg/Kg,; how it was run: as §1

Compound	MST (Mus musculus [1]) [days]	MST (Mus musculus [2]) [days]	ILS at 300 mg/kg (Mus musculus [3]) [%]	ILS at 500 mg/kg (Mus musculus [4]) [%]	ILS at 100 mg/kg (Mus musculus [5]) [%]	MST (Mus musculus [6]) [days]	ILS at 600 mg/kg (Mus musculus [7]) [%]	MST (Mus musculus [8]) [days]
Nc1ncnc2c1ncn2C1O[C@H](COP2(=O)NCCCO2)[C@@H](O)[C@@H]1O (stereo not given in full)	12	8	33	-11	33	12		
Nc1ncnc2c1ncn2C1O[C@H](COP2(=O)OCCCO2)[C@@H](O)[C@@H]1O (stereo not given in full)					0	9		
Nc1ncnc2c1ncn2[C@@H]1O[C@H](CO)[C@@H](O)[C@H]1O [ADENOSINE]							33	12
